Results taken from ChEMBL document CHEMBL3616366, “Design, synthesis and biological activity of new amides derived from 3-methyl-3-phenyl-2,5-dioxo-pyrrolidin-1-yl-acetic acid” (Eur J Med Chem, 2015).
Activity calls are given as the source filed them.

Tests used:
[1] = test system: Mus musculus; test: Anticonvulsant activity in albino CD-1 mouse assessed as protection against maximal electroshock-induced seizure at 30 to 300 mg/kg, ip measured after 0.5 hrs; type: functional; details: for minimal effective dose: CD-1, ip, read-out: MED
Procedure, shortened: (§1)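 Male CD-1 mice (16–26 g), compound suspended in 0.5% methylcellulose/water, i.p. at 30, 100, 300 mg/kg; four mice per group, each used once. Electroconvulsion by electrical stimulus 0.2 s at 50 Hz; protection scored at 0.5 and 2 h. Value is minimum dose showing activity.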

[2] = test system: Mus musculus; test: Anticonvulsant activity in albino CD-1 mouse assessed as protection against maximal electroshock-induced seizure at 30 to 300 mg/kg, ip measured after 2.0 hrs; type: functional; details: for minimal effective dose: CD-1, ip, read-out: MED; procedure, shortened: as §1
[3] = test system: Mus musculus; test: Anticonvulsant activity in albino CD-1 mouse assessed as protection against subcutaneous pentylenetetrazole-induced seizure at 30 to 300 mg/kg, ip measured after 0.5 hrs; type: functional; details: for minimal effective dose: CD-1, 0.5 h, read-out: MED
Procedure, shortened: (§2)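 Male CD-1 mice given compound i.p. (0.5% methylcellulose suspension) at 30, 100, 300 mg/kg, four per group; pentylenetetrazole 85 mg/kg s.c. at 0.5 or 2 h. Absence of clonic convulsions (≥5 s) over 30 min observation counts as protection. Minimum active dose reported.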

[4] = test system: Mus musculus; test: Anticonvulsant activity in albino CD-1 mouse assessed as protection against subcutaneous pentylenetetrazole-induced seizure at 30 to 300 mg/kg, ip measured after 2.0 hrs; type: functional; details: for minimal effective dose: CD-1, 2 h, read-out: MED; procedure, shortened: as §2
[5] = test system: Mus musculus; test: Neurotoxicity in albino CD-1 mouse assessed as motor impairment at 30 to 300 mg/kg mg/kg, ip measured after 0.5 hrs by rotarod test; type: toxicity, organism-based; details: in vivo
Procedure, shortened: (§3)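 Rotarod in male CD-1 mice at 0.5 and 2 h after i.p. 30, 100 or 300 mg/kg (methylcellulose suspension); motor impairment = inability to keep balance on rod turning at 10 rpm for at least 1 min. Minimum neurotoxic dose reported.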

[6] = test system: Mus musculus; test: Neurotoxicity in albino CD-1 mouse assessed as motor impairment at 30 to 300 mg/kg mg/kg, ip measured after 2 hrs by rotarod test; type: toxicity, organism-based; details: in vivo; procedure, shortened: as §3
[7] = test system: Mus musculus; test: Anticonvulsant activity in ip dosed albino CD-1 mouse assessed as protection against maximal electroshock-induced seizure; type: functional; details: CD-1, ip
Procedure, shortened: (§4)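 Quantitative work at time of peak effect previously estimated in screening; groups of six mice given various i.p. doses until ≥3 points within 10–90% seizure protection (MES or scPTZ) or minimal motor impairment on rotarod (10 rpm, failure to hold ≥1 min).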

[8] = test system: Mus musculus; test: Anticonvulsant activity in ip dosed albino CD-1 mouse assessed as protection against maximal electroshock-induced seizure measured as time to peak effect; type: functional; procedure, shortened: as §4
[9] = test system: Mus musculus; test: Anticonvulsant activity in ip dosed albino CD-1 mouse assessed as protection against subcutaneous pentylenetetrazole-induced seizure measured as time to peak effect; type: functional; procedure, shortened: as §4
[10] = Neurotoxicity in ip dosed albino CD-1 mouse assessed as motor impairment by rotarod test; type: toxicity, organism-based; details: in vivo; procedure, shortened: as §4
[11] = Protective index, ratio of TD50 for neurotoxicity in ip dosed albino CD-1 mouse to ED50 for anticonvulsant activity in ip dosed maximal electoshock-induced seizure albino CD-1 mouse model; type: toxicity, organism-based; details: in vivo, read-out: Ratio TD50/ED50
Procedure, shortened: (§5)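 Protective index computed as TD50 (rotarod) divided by ED50 (MES or scPTZ), both from probit analysis on groups of six i.p.-dosed mice.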

[12] = test system: Mus musculus; test: Anticonvulsant activity in ip dosed albino CD-1 mouse assessed as protection against 6 Hz current-induced seizure measured after 0.5 hrs; type: functional; details: CD-1, ip, read-out: MED
Procedure, shortened: (§6)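 6-Hz psychomotor test: corneal stimulation 32 mA, 0.2 ms monopolar rectangular pulses at 6 Hz for 3 s, mice restrained then released to observation cage. Protected if normal exploratory behaviour resumes within 10 s. Doses 30, 100, 300 mg/kg i.p.; read at 0.5 and 2 h; minimum active dose.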

[13] = test system: Mus musculus; test: Anticonvulsant activity in ip dosed albino CD-1 mouse assessed as protection against 6 Hz current-induced seizure measured after 2.0 hrs; type: functional; details: CD-1, ip, read-out: MED; procedure, shortened: as §6
[14] = test system: Salmonella typhimurium; test: Mutagenic activity in Salmonella typhimurium TA100 assessed as mutagenicity index at 40 ng/ml by Ames test; type: toxicity, organism-based; details: salmonella enterica subsp. enterica serovar typhimurium
Procedure, shortened: (§7)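 Ames TA100 liquid pre-incubation (minimal medium, 37 °C) and V. harveyi assay (BOSS medium, 30 °C); test at 40 ng/ml, triplicate. Mutagenic index = induced revertants / spontaneous revertants (DMSO control); M.I. ≥2 considered mutagenic.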

[15] = test system: Vibrio harveyi; test: Mutagenic activity in Vibrio harveyi BB7 assessed as mutagenicity index at 40 ng/ml; type: organism-based; details: in vivo; procedure, shortened: as §7
[16] = test system: Vibrio harveyi; test: Mutagenic activity in Vibrio harveyi BB7XM assessed as mutagenicity index at 40 ng/ml; type: organism-based; details: in vivo; procedure, shortened: as §7
[17] = test system: Salmonella typhimurium; test: Antimutagenic activity in Salmonella typhimurium TA100 assessed as inhibition of nitroquinoline-N-oxide-induced revertant colonies by Ames test; type: functional, Salmonella enterica subsp. enterica serovar Typhimurium
Procedure, shortened: (§8)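 Revertants induced by 4-nitroquinoline-N-oxide (final 40 ng/ml) with versus without test compound; TA100 at 37 °C, V. harveyi strains at 30 °C in BOSS medium. Three independent repetitions; inhibition % = 100 − (R1/R2 × 100); 25–40% moderate, ≥40% strong.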

[18] = test system: Vibrio harveyi; test: Antimutagenic activity in Vibrio harveyi BB7 assessed as inhibition of nitroquinoline-N-oxide-induced revertant colonies; type: functional; procedure, shortened: as §8
[19] = test system: Vibrio harveyi; test: Antimutagenic activity in Vibrio harveyi BB7XM assessed as inhibition of nitroquinoline-N-oxide-induced revertant colonies; type: functional; procedure, shortened: as §8
[20] = test system: Mus musculus; test: Anticonvulsant activity in ip dosed albino CD-1 mouse assessed as protection against subcutaneous pentylenetetrazole-induced seizure; type: functional; procedure, shortened: as §4
[21] = Protective index, ratio of TD50 for neurotoxicity in ip dosed albino CD-1 mouse to ED50 for anticonvulsant activity in ip dosed subcutaneous pentylenetetrazole-induced seizure albino CD-1 mouse model; type: toxicity, organism-based; details: in vivo, read-out: Ratio TD50/ED50; procedure, shortened: as §5
[22] = species on record: Rattus norvegicus; test: Displacement of [3H]BTX from voltage-sensitive sodium channel site2 in rat cerebral cortex at 100 uM measured after 60.0 mins by scintillation counting; type: tissue-based
[23] = test system: Mus musculus; test: Neurotoxicity in albino CD-1 mouse assessed as mouse mortality at 300 mg/kg mg/kg, ip measured after 0.5 hrs; type: toxicity, organism-based; details: in vivo
Procedure, shortened: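 Male albino CD-1 mice (16–26 g), four per group, each used once. Compounds were suspended in 0.5% methylcellulose/water and injected i.p. at 30, 100 and 300 mg/kg. Acute motor impairment was scored by rotarod at 0.5 and 2 h: inability to stay on a rod turning at 10 rpm for at least 1 min.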

SMILES	MED [1]	MED [2]	minimal effective dose [3] [mg/kg]	MED [4]	MTC [5]	MTC [6]	minimal effective dose [1] [mg/kg]	minimal effective dose [2] [mg/kg]	MED [3]	Time [8] [h]	Time [9] [h]	TD50 [10] [mg/kg]	minimal effective dose [4] [mg/kg]	other results
CC1(c2ccccc2)CC(=O)N(CC(=O)N2CCN(c3cccc(Cl)c3Cl)CC2)C1=O (configuration not stated)	inactive	inactive	300	inactive	Non-toxic	Non-toxic	–	–	–	–	–	–	–	–
COc1cccc(N2CCN(C(=O)CN3C(=O)CC(C)(c4ccccc4)C3=O)CC2)c1 (configuration not stated)	inactive	inactive	100	inactive	Non-toxic	Non-toxic	–	–	–	–	–	–	–	–
CC1(c2ccccc2)CC(=O)N(CC(=O)N2CCN(c3cccc(Cl)c3)CC2)C1=O (configuration not stated)	–	–	–	inactive	Non-toxic	Non-toxic	300	300	inactive	2	2	> 500	–	ED50 [7]: 215 mg/kg; selectivity ratio [11]: > 2.32
CC1(c2ccccc2)CC(=O)N(CC(=O)N2CCOCC2)C1=O (configuration not stated)	–	–	300	–	Non-toxic	Non-toxic	300	300	–	–	–	–	300	minimal effective dose [12]: 100 mg/kg; minimal effective dose [13]: 100 mg/kg
Cc1ccccc1N1CCN(C(=O)CN2C(=O)CC(C)(c3ccccc3)C2=O)CC1 (configuration not stated)	inactive	inactive	–	inactive	Non-toxic	Non-toxic	–	–	inactive	–	–	–	–	–
CC1(c2ccccc2)CC(=O)N(CC(=O)N2CCN(c3ncccn3)CC2)C1=O (configuration not stated)	inactive	inactive	–	–	Non-toxic	Non-toxic	–	–	inactive	–	–	–	100	–
Cc1cccc(N2CCN(C(=O)CN3C(=O)CC(C)(c4ccccc4)C3=O)CC2)c1 (configuration not stated)	–	–	–	inactive	300 mg/kg	300 mg/kg	100	300	inactive	–	–	–	–	–
CC1(c2ccccc2)CC(=O)N(CC(=O)N2CCN(c3ccc(Cl)c(Cl)c3)CC2)C1=O (configuration not stated)	inactive	–	–	inactive	Non-toxic	Non-toxic	–	300	inactive	–	–	–	–	Activity_index [14]: 0.3; Activity_index [15]: 1.2; Activity_index [16]: 0.7; inhibition (INH) [17]: 36%; inhibition (INH) [18]: 47%; inhibition (INH) [19]: 63%
CC1(c2ccccc2)CC(=O)N(CC(=O)N2CCC(Cc3ccccc3)CC2)C1=O (configuration not stated)	inactive	–	100	inactive	Non-toxic	Non-toxic	–	300	–	0.5	0.5	> 500	–	Activity_index [14]: 0.5; Activity_index [15]: 1.5; Activity_index [16]: 1.6; inhibition (INH) [17]: 5%; inhibition (INH) [18]: 22%; inhibition (INH) [19]: 26%; ED50 [20]: 60 mg/kg; selectivity ratio [21]: > 8.33
CCC1(C)CC(=O)NC1=O (configuration not stated) [ETHOSUXIMIDE]	inactive	inactive	100	–	Non-toxic	Non-toxic	–	–	–	0.25	0.25	–	300	ED50 [7]: > 500 mg/kg
CCCC(CCC)C(=O)O [VALPROIC ACID]	–	inactive	300	inactive	Non-toxic	Non-toxic	300	–	–	0.5	0.5	–	–	–
CC1(c2ccccc2)CC(=O)N(CC(=O)N2CCN(c3ccccc3)CC2)C1=O (configuration not stated)	–	inactive	100	–	Non-toxic	Non-toxic	300	–	–	0.5	0.5	> 500	300	inhibition [22]: 34.2%; ED50 [20]: 40.9 mg/kg; selectivity ratio [21]: > 12.2
CC1(c2ccccc2)CC(=O)N(CC(=O)N2CCN(c3cccc(C(F)(F)F)c3)CC2)C1=O (configuration not stated)	–	–	–	inactive	Non-toxic	Non-toxic	300	300	inactive	–	–	–	–	minimal effective dose [12]: 300 mg/kg; minimal effective dose [13]: 300 mg/kg
CC1(c2ccccc2)CC(=O)N(CC(=O)N2CCN(C3CCCCC3)CC2)C1=O (configuration not stated)	inactive	inactive	–	inactive	300 mg/kg	Non-toxic	–	–	inactive	–	–	–	–	Activity [23]: Toxic
CC1(c2ccccc2)CC(=O)N(CC(=O)N2CCN(c3ccc(Cl)cc3)CC2)C1=O (configuration not stated)	inactive	inactive	300	–	Non-toxic	Non-toxic	–	–	–	–	–	–	300	–
O=C1NC(=O)C(c2ccccc2)(c2ccccc2)N1 [PHENYTOIN]	–	–	–	inactive	100 mg/kg	100 mg/kg	30	30	inactive	1	1	59.9	–	ED50 [7]: 6.65 mg/kg; ED50 [20]: > 500 mg/kg; selectivity ratio [11]: 5.56
CC1(c2ccccc2)CC(=O)N(CC(=O)N2CCN(c3ccccc3Cl)CC2)C1=O (configuration not stated)	inactive	inactive	–	–	Non-toxic	Non-toxic	–	–	inactive	2	2	> 500	100	ED50 [20]: 120 mg/kg; selectivity ratio [21]: > 4.16
CC1(c2ccccc2)CC(=O)N(CC(=O)N2CCN(Cc3ccccc3)CC2)C1=O (configuration not stated)	inactive	inactive	100	–	300 mg/kg	300 mg/kg	–	–	–	0.5	0.5	205	300	ED50 [20]: 96.5 mg/kg; selectivity ratio [21]: 2.12
